Data set [1] can be described thus: Apparent permeability from apical to basolateral side in human Caco2 cells at 20 uM incubated for […] by LC-MS/MS analysis. Format: ADME, cell-based. The settings on record: Caco-2. On the technique in general: Caco-2 monolayers are a common model of the intestinal barrier.
Data set [2] can be described thus: Solubility in pH 6.8 buffer by nephelometry. Format: physicochemical.
The nature of data set [3]: Solubility in pH 7.4 buffer by nephelometry. Format: physicochemical.
A short description of data set [4]: Apparent permeability from basolateral to apical side in human Caco2 cells at 20 uM incubated for […] by LC-MS/MS analysis. Format: ADME, cell-based. As to conditions: Caco-2.
Data set [5] in a line: Solubility in pH 7.0 buffer by nephelometry. Format: physicochemical.
Data set [6] in a line: Efflux ratio in human Caco2 cells at 20 uM incubated for […] by LC-MS/MS analysis. The settings on record: Caco-2. Format: ADME, cell-based.
The target of data set [7] is Dipeptidyl peptidase 4 (Mus musculus, UniProt P28843). As to the kind of experiment: Inhibition of DPP4 in C57BL/6 mouse serum pre-incubated for 5 mins followed by Gly-Pro-7-AMC substrate addition by fluorescence based assay. Format: cell-free.
Data set [8] is described as follows: Stability in mouse intestinal S9 fractions assessed as phase I and phase II enzymes-mediated generation of systemic metabolites at 0.1 uM incubated at 37 degC for 10 mins by LC-MS/MS analysis. Format: ADME, subcellular, Intestine, S9 fraction. As to conditions: s9, 10 min.
Data set [9] in a line: Stability in human intestinal S9 fractions assessed as phase I and phase II enzymes-mediated generation of systemic metabolites at 0.1 uM incubated at 37 degC for 10 mins by LC-MS/MS analysis. Format: ADME, subcellular, Intestine, S9 fraction. As to conditions: s9, 10 min.
Data set [10] concerns Mus musculus. As to the kind of experiment: Inhibition of jejunum DPP4 in BALB/c mouse at 30 mg/kg, po after 8 hrs using Gly-Pro-7-AMC substrate by fluorescence based assay. Format: functional, organism-based. The gist of the method: (§1)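 Mice were dosed orally at 30 mg/kg and intestinal DPPIV activity was measured 8 h later in three intestinal segments. Activity is expressed relative to a vehicle control group, with n = 6 per group. Data are mean ± SEM, compared with control by Student's t-test.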

In data set [11] the test system is Mus musculus. As to the kind of experiment: Inhibition of colon DPP4 in BALB/c mouse at 30 mg/kg, po after 8 hrs using Gly-Pro-7-AMC substrate by fluorescence based assay. Format: functional, organism-based. The gist of the method:
as §1

Data set [12] deals with Mus musculus. As to the kind of experiment: Inhibition of ileum DPP4 in BALB/c mouse at 30 mg/kg, po after 8 hrs using Gly-Pro-7-AMC substrate by fluorescence based assay. Format: functional, organism-based. The gist of the method: as §1
The nature of data set [13]: Toxicity in ICR mouse assessed as effect on body weight at 1000 mg/kg, po administered as single dose after 4 days. As to conditions: in vivo, 96 h.
Data set [14] in a line: Selectivity index, ratio of IC50 for recombinant human DPP9 to IC50 for inhibition of DPP4 in C57BL/6 mouse serum.
Data set [15] deals with HepG2. As to the kind of experiment: Cytotoxicity in human HepG2 cells assessed as reduction in cell viability up to 200 uM incubated for 24 hrs by MTT assay. Format: cell-based. The settings on record: hepg2, 24 h. (Tetrazolium assays rely on reduction of a dye to a coloured formazan, in cell work by metabolically active cells.)
Data set [16] has as its system HEK293. As to the kind of experiment: Cytotoxicity in HEK293 cells assessed as reduction in cell viability up to 200 uM incubated for 24 hrs by MTT assay. As to conditions: human, hek293, 24 h. Format: cell-based.
Data set [17] in a line: Selectivity index, ratio of IC50 for recombinant human DPP8 to IC50 for inhibition of DPP4 in C57BL/6 mouse serum.
A short description of data set [18]: Toxicity in ICR mouse assessed as mouse survival at 1000 mg/kg, po administered as single dose after 4 days. As to conditions: in vivo, 96 h.
A short description of data set [19]: Toxicity in ICR mouse assessed as effect on behavioral parameters at 1000 mg/kg, po administered as single dose after 4 days. The settings on record: in vivo, 96 h.
Data set [20] in a line: Toxicity in ICR mouse assessed as effect on clinical parameters at 1000 mg/kg, po administered as single dose after 4 days. As to conditions: in vivo, 96 h.
The subject of data set [21] is Hepatocyte. As to the kind of experiment: Cytotoxicity in mouse primary hepatocytes assessed as reduction in cell viability up to 200 uM incubated for 24 hrs by MTT assay. Format: cell-based.

Structures are written as SMILES. Active and inactive are the calls of the source. The rule behind the calls is not given here.

Chain of Dipeptidyl peptidase 4 (P28843 whole entry): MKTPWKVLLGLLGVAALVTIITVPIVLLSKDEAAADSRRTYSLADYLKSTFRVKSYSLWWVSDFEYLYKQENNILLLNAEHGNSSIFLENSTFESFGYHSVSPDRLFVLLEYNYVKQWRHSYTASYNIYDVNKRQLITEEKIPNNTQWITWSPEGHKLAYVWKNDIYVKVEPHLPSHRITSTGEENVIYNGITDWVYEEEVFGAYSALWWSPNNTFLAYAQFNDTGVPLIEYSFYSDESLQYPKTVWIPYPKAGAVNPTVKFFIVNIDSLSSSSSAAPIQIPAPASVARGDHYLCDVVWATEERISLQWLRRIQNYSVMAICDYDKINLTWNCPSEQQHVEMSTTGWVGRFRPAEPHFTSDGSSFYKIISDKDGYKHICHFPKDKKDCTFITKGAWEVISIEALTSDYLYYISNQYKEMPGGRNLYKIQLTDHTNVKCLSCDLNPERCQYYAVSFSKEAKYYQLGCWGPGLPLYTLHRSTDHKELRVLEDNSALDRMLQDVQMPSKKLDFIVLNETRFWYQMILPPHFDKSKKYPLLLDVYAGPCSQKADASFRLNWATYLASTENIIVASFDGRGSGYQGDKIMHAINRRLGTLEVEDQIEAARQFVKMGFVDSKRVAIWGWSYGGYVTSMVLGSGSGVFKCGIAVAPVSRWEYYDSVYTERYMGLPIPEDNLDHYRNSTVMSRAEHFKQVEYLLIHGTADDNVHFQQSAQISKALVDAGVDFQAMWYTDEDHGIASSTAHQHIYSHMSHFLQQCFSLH

As a reminder, the Papp A→B is how fast a substance crosses the layer from the apical side. Usually solubility (kinetic) stands for solubility judged after dilution from a stock solution rather than from solid. As usually defined, the Papp B→A is how fast a substance crosses the layer from the basolateral side. By efflux ratio is commonly meant the permeability from basolateral to apical divided by that in the opposite direction, in the common usage. In general, IC50 refers to the point on the concentration scale where inhibition reaches its midpoint. A high value points to weaker potency in that assay. On to `N[C@@H](CC(=O)NC1(c2nc3ccc(OCCCCCC(=O)NC[C@H](O)[C@@H](O)[C@@H](O)[C@H](O)CO)cc3s2)CCS(=O)(=O)CC1)Cc1cc(F)c(F)cc1F.O=C(O)C(F)(F)F`, for which the Papp A→B at […], 20 µM in data set [1] was 0.02 ×10⁻⁶ cm/s. For the same compound, the kinetic solubility in [2] is more than 50 µM; in data set [3], 20 to 50 µM; in data set [5] it was 20 to 50 µM. The basolateral-to-apical permeability (Papp B→A) at […], 20 µM in data set [4] is 0.27 ×10⁻⁶ cm/s. Moreover, the efflux ratio at […], 20 µM in data set [6] is 13. Also, in data set [7], half-maximal inhibition (IC50) was put at 3.5 nM.

`C[N+](C)(C)CCNC(=O)CCCCCCCCCCCOc1ccc2nc(C3(NC(=O)C[C@H](N)Cc4cc(F)c(F)cc4F)CCS(=O)(=O)CC3)sc2c1` displayed an IC50 in data set [7] of 116 nM. That is a sub-micromolar value.

For `N[C@@H](CC(=O)NC1(c2nc3ccc(OCCCCCC(=O)NCCS(=O)(=O)O)cc3s2)CCS(=O)(=O)CC1)Cc1cc(F)c(F)cc1F.O=C(O)C(F)(F)F`, the Papp A→B at […], 20 µM in data set [1] was found to be 0.002 ×10⁻⁶ cm/s. Besides, the solubility (kinetic) in [2] is 20 to 50 µM; in data set [3], more than 50 µM; in [5], more than 50 µM. In addition, the basolateral-to-apical permeability (Papp B→A) at […], 20 µM in [4] was 0.59 ×10⁻⁶ cm/s. Also, in data set [6], the efflux ratio at […], 20 µM was 295. In addition, in data set [7], the IC50 amounted to 2 nM.

For the compound `C[N+](C)(C)CCNC(=O)CCCCCOc1ccc2nc(C3(NC(=O)C[C@H](N)Cc4cc(F)c(F)cc4F)CCS(=O)(=O)CC3)sc2c1.O=C(O)C(F)(F)F.O=C([O-])C(F)(F)F`, the Papp A→B at […], 20 µM in data set [1] stood at 0.02 ×10⁻⁶ cm/s. Further, the solubility (kinetic) in [2], in data set [3] and in data set [5] was more than 50 µM each time. Moreover, in data set [4], the Papp B→A at […], 20 µM came to 0.11 ×10⁻⁶ cm/s. In data set [6], the efflux ratio at […], 20 µM worked out at 6. This compound also displayed an IC50 in data set [7] of 3 nM.

In turn, `N[C@@H](CC(=O)NC1(c2nc3ccc(OCCCCCCCCCCCC(=O)NC[C@H](O)[C@@H](O)[C@@H](O)[C@H](O)CO)cc3s2)CCS(=O)(=O)CC1)Cc1cc(F)c(F)cc1F` returned an IC50 in data set [7] of 168 nM.

As to `C[C@]12CC[C@H]3[C@@H](CCC4=CC(=O)CC[C@@]43C)[C@@H]1CC[C@@H]2O` [TESTOSTERONE], the Stability result in data set [8] and in data set [9] was “Unstable” each time.

Turning to `C[N+](C)(C)CCNC(=O)COc1ccc2nc(C3(NC(=O)C[C@H](N)Cc4cc(F)c(F)cc4F)CCS(=O)(=O)CC3)sc2c1.O=C(O)C(F)(F)F.O=C([O-])C(F)(F)F`, the inhibition result in data set [10], in [11] and in [12] was “Active” each time. Further, in [1], the apparent permeability from apical to basolateral (Papp A→B) at […], 20 µM was 0.02 ×10⁻⁶ cm/s. Moreover, the solubility (kinetic) in [2], in data set [3] and in [5] was more than 50 µM each time. In addition, the Papp B→A at […], 20 µM in data set [4] was 0.004 ×10⁻⁶ cm/s. Besides, the Stability result in [8] and in [9] was “Stable” each time. In [6], the efflux ratio at […], 20 µM was 0.2. The same compound showed an IC50 in data set [7] of 1.4 nM.

Take `N[C@@H](CC(=O)NC1(c2nc3ccc(OCC(=O)NCCS(=O)(=O)O)cc3s2)CCS(=O)(=O)CC1)Cc1cc(F)c(F)cc1F.O=C(O)C(F)(F)F`: the Activity result in data set [13], in data set [15], in data set [16], in data set [18], in [19] and in data set [20] was “Non-Toxic” in each case. For the same compound, the Activity result in data set [21] is on record as “Non-Toxic”. Further, the inhibition result in data set [10], in data set [11] and in data set [12] was “Active” throughout. In data set [1], the Papp A→B at […], 20 µM turned out to be 0.04 ×10⁻⁶ cm/s. The Ratio IC50 in data set [14] and in data set [17] was more than 2000 in each case. For the same compound, the kinetic solubility in data set [2], in [3] and in [5] was more than 50 µM throughout. Besides, the basolateral-to-apical permeability (Papp B→A) at […], 20 µM in [4] is 0.01 ×10⁻⁶ cm/s. The Stability result in data set [8] and in data set [9] was “Stable” in each case. In addition, the efflux ratio at […], 20 µM in data set [6] worked out at 0.3. Moreover, half-maximal inhibition in [7] (IC50) was put at 1.1 nM.

As for `N[C@@H](CC(=O)N1CCn2c(nnc2C(F)(F)F)C1)Cc1cc(F)c(F)cc1F` [SITAGLIPTIN], the inhibition entry in data set [10], in data set [11] and in data set [12] was “Active” in each case. In addition, the Papp A→B at […], 20 µM in data set [1] was found to be 0.25 ×10⁻⁶ cm/s. For the same compound, the basolateral-to-apical permeability (Papp B→A) at […], 20 µM in [4] turned out to be 12.2 ×10⁻⁶ cm/s.

`N[C@@H](CC(=O)NC1(c2nc3ccc(OCCCCCCCCCCCC(=O)NCCS(=O)(=O)O)cc3s2)CCS(=O)(=O)CC1)Cc1cc(F)c(F)cc1F` gave an IC50 in data set [7] of 81.8 nM.

`N[C@@H](CC(=O)NC1(c2nc3ccc(OCC(=O)NC[C@H](O)[C@@H](O)[C@@H](O)[C@H](O)CO)cc3s2)CCS(=O)(=O)CC1)Cc1cc(F)c(F)cc1F.O=C(O)C(F)(F)F`: the Papp A→B at […], 20 µM in data set [1] was 0.02 ×10⁻⁶ cm/s. Moreover, the kinetic solubility in [2], in data set [3] and in [5] was more than 50 µM each time. Further, the Papp B→A at […], 20 µM in data set [4] was determined as 0.001 ×10⁻⁶ cm/s. Moreover, in [6], the efflux ratio at […], 20 µM was determined as 0.05. The compound also displayed an IC50 in data set [7] of 2.2 nM.

Take `O=c1ccc2ccc(O)cc2o1` [UMBELLIFERONE]: the Stability result in [8] and in data set [9] was “Unstable” in each case.

The values are drawn from ChEMBL document CHEMBL4334524, “Discovery of Highly Polar β-Homophenylalanine Derivatives as Nonsystemic Intestine-Targeted Dipeptidyl Peptidase IV Inhibitors” (J Med Chem, 2019).
